Drawing on ChEMBL document CHEMBL4513216, “Probing the Open Global Health Chemical Diversity Library for Multistage-Active Starting Points for Next-Generation Antimalarials” (ACS Infect Dis, 2020), this text covers cytotoxicity for 96 molecules.

The data set in a line: Toxicity liver stage against HepG2, at 10uM. Format: cell-based. Also on record: test concentration 10 uM, cell line HepG2-A16-CD81EGFP. As to conditions: human, HepG2-A16-CD81EGFP cells; read-out: INHIBITION
In short, it runs like this: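 Uninfected HepG2-A16-CD81EGFP cells, 3 × 10^3 per well, 1536-well, plated on prespotted compound at 10 μM final, parasite-free screening media added to match infected plates; puromycin 10 μM positive, DMSO 0.5% negative; run in parallel with 48 h PbLuc assay at 37 °C, 5% CO2; viability by CellTiter-Glo luminescence, normalized to controls.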
Regarding `CN1CCCN(c2nccc(-c3c[nH]nc3-c3ccncc3)n2)CC1`, the cytotoxicity at 10 µM was -11%.

As to `CCN(CC)CCNC(=O)CCc1c(C)nn(-c2ccccc2Br)c1C`, the cytotoxicity at 10 µM came to 10.6%.

For the molecule `c1cnc(N2CCO[C@H]3[C@H](OCCN4CCCC4)CC[C@@H]32)nc1`, the cytotoxicity at 10 µM is -11.8%.

Regarding `Cc1csc2c(=O)n(CCN3CCC(c4ccccc4)CC3)cnc12`, the cytotoxicity at 10 µM was found to be 1.2%.

Consider `CN1CC[C@H](N(Cc2ccccc2)CC2CC2)C[C@H](O)C1`, for which the cytotoxicity at 10 µM was -1.47%.

As for `CCN(Cc1nc2c(cnn2C)c(=O)[nH]1)Cc1ccccc1Cl`, the cytotoxicity at 10 µM was -22.7%.

On to `CNC(=O)c1csc(-c2ccoc2)n1`, for which the cytotoxicity at 10 µM is -5.64%.

As to `NC(=O)CCN(C(=O)c1cccc2c1OCO2)c1ccccc1`, the cytotoxicity at 10 µM is -16.5%.

`O=C(c1cccc(F)c1)N1CCc2ncc(Cn3cccn3)n2CC1`: the cytotoxicity at 10 µM stood at 2.05%.

Turning to `Cc1cc2c(=O)n3c(nc2s1)CCN(C(=O)c1cnn(C)c1)CC3`, the cytotoxicity at 10 µM is -1.94%.

As to `CC(=O)N1CCN(C(=O)c2csc(-c3ccc(C)cc3C)n2)CC1`, the cytotoxicity at 10 µM was -18.8%.

Turning to `Cc1ccccc1N1CC(c2nnc(N)s2)CC1=O` (stereo unspecified), the cytotoxicity at 10 µM is -0.411%.

Turning to `CN(C)C(=O)CN1CCCC(c2cncc(-c3cccc(Cl)c3)n2)C1` (stereo unspecified), the cytotoxicity at 10 µM came out at 24%.

For the molecule `Cc1ccc2c(-c3nc4c([nH]3)CCNC4C(=O)O)cccc2n1` (stereo unspecified), the cytotoxicity at 10 µM is -3.15%.

As for `c1cc(-c2cnc(NC3CC3)nc2[C@@H]2CCCO2)ccn1`, the cytotoxicity at 10 µM stood at 8.72%.

Consider `CN(C)Cc1ccnc(C2CCCN2Cc2cc3ccccc3s2)n1` (stereo unspecified), for which the cytotoxicity at 10 µM was 20.2%.

Consider `Cc1cccnc1CSCCCNS(C)(=O)=O`, for which the cytotoxicity at 10 µM was -15.1%.

As to `CN(C)S(=O)(=O)N1C[C@@H]2C[C@H](C(=O)NCc3ccccc3)[C@H](C1)O2`, the cytotoxicity at 10 µM was 4.09%.

On to `Cc1cc(N2CCN(C(=O)c3cnn(C(C)C)c3)CC2)nc(N)n1`, for which the cytotoxicity at 10 µM was -2.82%.

Take `O=C(c1cccc2c1OCO2)N1CCCC1Cn1cccn1` (stereo unspecified): the cytotoxicity at 10 µM stood at 3.46%.

In the case of `Cc1ccc(NC(=O)CCc2ccco2)cc1N1CCOC1=O`, the cytotoxicity at 10 µM is -8.43%.

Turning to `COc1ccc(C(=O)N2Cc3c(Cn4ccnc4)nn(C)c3C2)cc1`, the cytotoxicity at 10 µM came to 4.89%.

For `CN(C)c1nc(NCCCN2CCc3ccccc32)ncc1F`, the cytotoxicity at 10 µM stood at 27.3%.

Take `c1cnc2c(CN3CCCCC3c3ccncn3)cnn2c1` (stereo unspecified): the cytotoxicity at 10 µM was -10.2%.

On to `CCc1nc(CN(Cc2cccs2)CC2CCCO2)no1` (stereo unspecified), for which the cytotoxicity at 10 µM was 2.26%.

Consider `Cc1ccc(S(=O)(=O)NC[C@H]2OC[C@@H](NCc3ccccn3)[C@@H]2O)cc1`, for which the cytotoxicity at 10 µM is -52.5%.

Take `CC(=O)N1CCN(CCCOc2ccccc2F)CC(C(N)=O)C1` (stereo unspecified): the cytotoxicity at 10 µM was -28.7%.

Turning to `COC(=O)NCC(=O)N(C)Cc1csc(C)n1`, the cytotoxicity at 10 µM worked out at 2.33%.

For the molecule `CCN1CCN(C(=O)c2ccc(OC)nn2)c2ccccc21`, the cytotoxicity at 10 µM was -1.78%.

`CNC(=O)[C@H]1C[C@@H]2CN(C(=O)c3ccc(C)nc3)C[C@@H]2N1C(C)C`: the cytotoxicity at 10 µM is -116%.

As to `O=C(NCC1CCC2(CC1)OCCO2)c1ccncc1F`, the cytotoxicity at 10 µM came to 14.4%.

Turning to `O=C(C1CCOCC1)N1C[C@H]2CNC[C@H]2C1`, the cytotoxicity at 10 µM is -8.58%.

`CC(C)N(C)C(=O)CN1CCCC(c2ccc(C(=O)O)cc2)C1` (stereo unspecified): the cytotoxicity at 10 µM is -7.74%.

Turning to `O=C(CCn1cccn1)N1CCSCC1`, the cytotoxicity at 10 µM was -5.92%.

`CC(C)Cc1nc(NC(=O)c2cc(-c3cccnc3)n[nH]2)n[nH]1`: the cytotoxicity at 10 µM was found to be 2.34%.

With `O=C(N1CCCO1)[C@@]12CCO[C@@H]1CCN(Cc1ccccn1)C2`, the cytotoxicity at 10 µM was 3.98%.

As for `Cc1cc2n(n1)CC(CNC1CCN(C(=O)c3ccco3)CC1)CN2` (stereo unspecified), the cytotoxicity at 10 µM amounted to 4%.

Turning to `COc1cccc2c1OCC(C(=O)N1CCC(N3CCSCC3)CC1)C2` (stereo unspecified), the cytotoxicity at 10 µM is 2.24%.

In the case of `O=C(Nc1cnn(Cc2ccc(Cl)cc2)c1)N1CCCC1CO` (stereo unspecified), the cytotoxicity at 10 µM was -1.13%.

Turning to `COc1cc(CNCCc2cnn(C)c2)cc(OC)c1OC`, the cytotoxicity at 10 µM was -9.51%.

In the case of `Cn1ccnc1CN1CCN(Cc2ccccc2)[C@@H]2CS(=O)(=O)C[C@@H]21`, the cytotoxicity at 10 µM is -3.41%.

`CCS(=O)(=O)N1CCN(Cc2ccncc2)c2nc(C)ccc2C1`: the cytotoxicity at 10 µM is -70.8%.

Turning to `COc1ccc(F)cc1NC(=O)NCC1(CN2CCOCC2)CC1`, the cytotoxicity at 10 µM was 3.18%.

`CN(C)C(=O)COCc1nnc2n1CCN(Cc1ccsc1)C2`: the cytotoxicity at 10 µM was found to be 7.16%.

As to `Cc1ccc(-c2nnc(CN3CC[C@H](CO)[C@@H](O)C3)o2)n1C`, the cytotoxicity at 10 µM is -4.39%.

Consider `Cn1cc(N2CC3(CCN(Cc4cccnc4)CC3)OCC2=O)cn1`, for which the cytotoxicity at 10 µM is -79.3%.

Regarding `CC(C)(C)c1coc([C@@H]2COCCN2Cc2csnn2)n1`, the cytotoxicity at 10 µM came out at 3.33%.

With `O=C(NCCc1ccncc1)C1CCN(Cc2ccco2)CC1`, the cytotoxicity at 10 µM worked out at 26.1%.

For `O=C(Nc1ccc(-c2csnn2)cc1)N1CCN2CCCCC2C1` (stereo unspecified), the cytotoxicity at 10 µM was -7.23%.

Regarding `COCCN1C[C@H](OCc2csc(C)n2)[C@H]2COC[C@H]21`, the cytotoxicity at 10 µM was -6.08%.

As for `Cc1cc(=O)n(CC(=O)NC2CCCCC2)c2ccccc12`, the cytotoxicity at 10 µM worked out at 0.126%.

On to `O=C(Cn1cc(I)cn1)Nc1cccnc1`, for which the cytotoxicity at 10 µM is -2.59%.

In the case of `CC(C)C(=O)Nc1cccc(C(=O)Nc2ccccn2)c1`, the cytotoxicity at 10 µM was -2.37%.

For the molecule `CN(CCC(F)(F)F)Cc1nc2ccccc2c(=O)[nH]1`, the cytotoxicity at 10 µM is -5.61%.

As for `O=C(c1ccnnc1)N1C[C@H](Oc2ccccn2)[C@H]2OCCC[C@H]21`, the cytotoxicity at 10 µM was -0.00736%.

As to `COCCN1CCO[C@@H]2CN(Cc3ccc(C)o3)C[C@@H]2C1`, the cytotoxicity at 10 µM was -7.24%.

For the molecule `CNC(=O)CS(=O)(=O)C1CCN(S(=O)(=O)c2ccccc2Cl)CC1`, the cytotoxicity at 10 µM stood at 11.7%.

As to `COc1cc(C)cc(C(C(=O)O)N(C)Cc2ccncc2C)c1OC` (stereo unspecified), the cytotoxicity at 10 µM was 0.231%.

Regarding `CCc1nc(CN2CCCC(Nc3ncnc4ccsc34)C2)no1` (stereo unspecified), the cytotoxicity at 10 µM turned out to be 52.2%.

As to `CN(Cc1ccco1)C1CCC12CCN(C(=O)c1ccco1)CC2` (stereo unspecified), the cytotoxicity at 10 µM was -10.9%.

As to `CCS(=O)(=O)N1CCCn2nnc(CNC(C)=O)c2C1`, the cytotoxicity at 10 µM is -113%.

For `COc1cccc2c1OCC(CNC(=O)CCn1cnnn1)C2` (stereo unspecified), the cytotoxicity at 10 µM is -144%.

Take `Cc1cc(CN2CCN(C(=O)NCc3nc(C)cs3)CC2)on1`: the cytotoxicity at 10 µM was -5.01%.

For `CN1CCC2(CCCN(C(=O)c3cncn3C)C2)CC1`, the cytotoxicity at 10 µM is -0.757%.

On to `Cc1cc(C(F)(F)F)nc(CNC(=O)CCC2CCCN(C)C2)n1` (stereo unspecified), for which the cytotoxicity at 10 µM was -53.9%.

On to `CCC(C(=O)N(C)Cc1cc(COC)[nH]n1)n1cccn1` (stereo unspecified), for which the cytotoxicity at 10 µM was -5.89%.

`CCOCC(O)CN1CCN(C(=O)C2CC2)CC1` (stereo unspecified): the cytotoxicity at 10 µM was -7.2%.

In the case of `Cn1cc(C2CC(=O)NC23CCN(c2ncc(F)cn2)CC3)cn1` (stereo unspecified), the cytotoxicity at 10 µM was -5.39%.

Consider `CCN(Cc1ccc2cccc(O)c2n1)CC1CCCO1` (stereo unspecified), for which the cytotoxicity at 10 µM is -4.02%.

Consider `CN(C)CCO[C@@H]1CC[C@H]2[C@H]1OCCN2C(=O)CCc1ccccc1`, for which the cytotoxicity at 10 µM is -6.69%.

For `Cc1cc(C)n(Cc2cc(C(=O)N[C@H]3CCCCNC3=O)n[nH]2)n1`, the cytotoxicity at 10 µM amounted to 5.97%.

In the case of `CC(C)(O)CN1CCN(C(=O)C2CSc3ccccc3O2)CC1` (stereo unspecified), the cytotoxicity at 10 µM was 2.16%.

For the molecule `O=C(NCc1cc(O)ncn1)C1CCOc2ccccc2C1` (stereo unspecified), the cytotoxicity at 10 µM is -6.01%.

For `CCc1ccc(NC(=O)C(C)N2CCN(Cc3ncc[nH]3)CC2)cc1` (stereo unspecified), the cytotoxicity at 10 µM is -7.83%.

For the molecule `Cc1cccnc1C(Cc1ccsc1)NC(=O)Cn1cccnc1=O` (stereo unspecified), the cytotoxicity at 10 µM stood at 3.08%.

For `O=C(NCCN1CCCCCC1=O)c1n[nH]c(=O)c2ccccc12`, the cytotoxicity at 10 µM is -4.38%.

Take `Cn1ccc(C(=O)N2CCCC(c3cc4cccnc4c(O)n3)C2)n1` (stereo unspecified): the cytotoxicity at 10 µM is 4.53%.

With `Cc1nc(CC2CCCN(Cc3nc(N)c4ccccc4n3)C2)no1` (stereo unspecified), the cytotoxicity at 10 µM is -41.3%.

Consider `Cc1nc(CNc2nc3c(s2)c(C)nn3C)cs1`, for which the cytotoxicity at 10 µM was -109%.

`CC(C)CCNC(=O)C1CCCN1C(=O)Nc1cccc(F)c1` (stereo unspecified): the cytotoxicity at 10 µM is -1.04%.

Take `c1ncn(CC2CN(Cc3noc(C4CC4)n3)CCO2)n1` (stereo unspecified): the cytotoxicity at 10 µM amounted to 1.59%.

For the molecule `CN1CC(C(=O)NC(C)(C)C)CC1=O` (stereo unspecified), the cytotoxicity at 10 µM was -3.36%.

As for `c1ccc(O[C@H]2COCCN(Cc3cccc4c3OCO4)C2)cc1`, the cytotoxicity at 10 µM came out at 3.53%.

As for `Cc1ccc(C2(CN3CCN(Cc4cncn4C)CC3)CC2)cc1`, the cytotoxicity at 10 µM was -13.1%.

In the case of `COc1ccccc1C1=NOC(CC2(C(=O)O)CCOCC2)C1` (stereo unspecified), the cytotoxicity at 10 µM was -9.9%.

On to `CCCSCC(=O)N1C[C@@H]2CC[C@H]1CN(c1ncccn1)C2`, for which the cytotoxicity at 10 µM worked out at 4.42%.

With `Cc1n[nH]cc1CNC1(Cc2ccc(Br)cc2)CCCCC1`, the cytotoxicity at 10 µM came out at 14.1%.

As for `O=C(NCCCNC(=O)c1cccc(O)c1)NCc1ccccc1F`, the cytotoxicity at 10 µM was -6.42%.

For `NC(=O)c1ccc(-n2ccnc2-c2cccc(O)c2)cc1N1CCCC1`, the cytotoxicity at 10 µM amounted to 15.8%.

For the molecule `CCOCc1nc2c(c(NC(COC)c3ccccn3)n1)CCNCC2` (stereo unspecified), the cytotoxicity at 10 µM is -3.21%.

With `O=C1CC2(CCN(C(=O)c3ccccc3)C2)Nc2ccccc2N1` (stereo unspecified), the cytotoxicity at 10 µM worked out at 9.98%.

As to `CCn1nc2c(cc1=O)CN(Cc1nc(N)c3ccccc3n1)CC2`, the cytotoxicity at 10 µM was -5.59%.

In the case of `CC(Cn1cccn1)NCc1csc(-c2ccc3c(c2)OCO3)n1` (stereo unspecified), the cytotoxicity at 10 µM was -26%.

Consider `CC(CNC(=O)c1ccccc1Oc1cccnc1)N(C)C` (stereo unspecified), for which the cytotoxicity at 10 µM is -9.29%.

As for `Cc1cc(C(F)(F)F)nc(CNc2cc(C)nc3cc(C)nn23)n1`, the cytotoxicity at 10 µM was determined as 9.29%.

Take `Cc1ccc(-c2nc(CN3CCOC(CN(C)C)C3)co2)cc1` (stereo unspecified): the cytotoxicity at 10 µM is -4.23%.
